The term Ki denotes the equilibrium dissociation constant of an inhibitor or competing ligand from its target. Read a high Ki as a looser hold on the target. For orientation: IC50 means the concentration that gives 50% inhibition. Low values mean higher potency, high ones lower potency. Broadly, the EC50 is the concentration at which the effect is half-maximal.

SMILES strings stand for the structures. Calls of active or inactive are those of the source. No cut-off for these calls is given here.

This note sets out measurements from ChEMBL document CHEMBL1151946, “Doxazosin-related alpha1-adrenoceptor antagonists with prostate antitumor activity” (J Med Chem, 2009).

Assay [1] addresses T1, Alpha-1B adrenergic receptor (Homo sapiens, UniProt P35368).
T1 sequence (P35368 whole entry): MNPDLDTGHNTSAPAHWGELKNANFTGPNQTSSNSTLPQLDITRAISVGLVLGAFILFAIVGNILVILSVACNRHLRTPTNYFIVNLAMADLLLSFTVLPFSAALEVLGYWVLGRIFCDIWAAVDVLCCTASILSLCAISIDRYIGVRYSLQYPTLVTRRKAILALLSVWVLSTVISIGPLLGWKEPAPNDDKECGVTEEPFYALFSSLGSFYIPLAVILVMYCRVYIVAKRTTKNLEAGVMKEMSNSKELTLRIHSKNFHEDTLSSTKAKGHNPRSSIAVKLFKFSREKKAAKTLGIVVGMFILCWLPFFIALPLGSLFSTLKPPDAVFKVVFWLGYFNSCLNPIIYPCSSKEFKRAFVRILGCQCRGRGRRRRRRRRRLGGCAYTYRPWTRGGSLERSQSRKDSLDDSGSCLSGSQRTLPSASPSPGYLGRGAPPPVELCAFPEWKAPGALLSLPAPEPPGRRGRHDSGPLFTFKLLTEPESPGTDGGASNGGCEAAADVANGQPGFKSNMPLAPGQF
Put plainly: Displacement of [3H]prazosin from human Alpha-1B adrenoceptor expressed in CHO cells. The assay is classed as cell-based. The gist of the method: (§1)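 Radioligand competition binding used [3H]prazosin on membranes of CHO cells expressing human α1a, α1b or α1d adrenoceptor. IC50 values were converted to pKi by the Cheng-Prusoff equation. Data come from two to three experiments run in triplicate, agreeing within ±20%.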
(Loss of bound radioactivity is the signal in a displacement assay; it reports binding, not function.)

Assay [2] deals with T2, Alpha-1D adrenergic receptor (Homo sapiens, UniProt P25100).
T2 sequence (P25100 whole entry): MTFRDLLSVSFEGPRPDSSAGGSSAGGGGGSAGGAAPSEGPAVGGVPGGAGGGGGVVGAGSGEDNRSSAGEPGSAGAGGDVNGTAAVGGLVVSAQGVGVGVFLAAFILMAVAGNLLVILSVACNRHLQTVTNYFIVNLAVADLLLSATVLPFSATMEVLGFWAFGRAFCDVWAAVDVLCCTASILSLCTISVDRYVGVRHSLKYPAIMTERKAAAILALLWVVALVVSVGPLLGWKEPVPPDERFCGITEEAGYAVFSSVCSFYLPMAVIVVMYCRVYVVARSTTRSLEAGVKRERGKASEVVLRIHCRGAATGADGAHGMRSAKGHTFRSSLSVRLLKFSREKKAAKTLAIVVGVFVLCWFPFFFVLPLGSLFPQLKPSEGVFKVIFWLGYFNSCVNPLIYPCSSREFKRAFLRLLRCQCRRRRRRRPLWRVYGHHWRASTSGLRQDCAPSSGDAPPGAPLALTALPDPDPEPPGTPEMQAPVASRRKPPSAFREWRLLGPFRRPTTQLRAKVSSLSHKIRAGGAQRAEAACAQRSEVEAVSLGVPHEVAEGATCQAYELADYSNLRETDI
Put plainly: Displacement of [3H]prazosin from human Alpha-1D adrenoceptor expressed in CHO cells. Format: cell-based. The essentials: as §1

The subject of assay [3] is PC-3. Put plainly: Cytotoxicity against human PC3 cells after 72 hrs by CellTitter-Glo luminescent cell viability assay. The assay is classed as functional, cell-based. The note with it: PC-3, 72 h.
Assay [4] addresses T3, Alpha-1A adrenergic receptor (Homo sapiens, UniProt P35348).
T3 sequence (P35348 whole entry): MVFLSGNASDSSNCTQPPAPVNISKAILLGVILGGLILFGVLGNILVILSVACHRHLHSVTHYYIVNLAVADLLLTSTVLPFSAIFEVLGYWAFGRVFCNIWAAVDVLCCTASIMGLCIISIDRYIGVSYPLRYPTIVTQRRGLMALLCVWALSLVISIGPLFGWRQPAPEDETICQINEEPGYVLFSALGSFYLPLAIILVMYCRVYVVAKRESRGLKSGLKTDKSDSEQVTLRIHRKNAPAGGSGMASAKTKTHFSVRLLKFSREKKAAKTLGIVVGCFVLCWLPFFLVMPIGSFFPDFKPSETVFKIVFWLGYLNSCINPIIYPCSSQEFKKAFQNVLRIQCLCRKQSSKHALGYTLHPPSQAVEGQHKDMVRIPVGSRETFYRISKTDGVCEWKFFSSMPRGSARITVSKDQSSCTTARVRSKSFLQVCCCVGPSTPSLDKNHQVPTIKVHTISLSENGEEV
Put plainly: Displacement of [3H]prazosin from human alpha1A adrenoceptor expressed in CHO cells. The assay is classed as cell-based. The gist of the method:
as §1

The target in assay [5] is T4, Alpha-1A adrenergic receptor (Rattus norvegicus, UniProt P43140).
T4 sequence (P43140 whole entry): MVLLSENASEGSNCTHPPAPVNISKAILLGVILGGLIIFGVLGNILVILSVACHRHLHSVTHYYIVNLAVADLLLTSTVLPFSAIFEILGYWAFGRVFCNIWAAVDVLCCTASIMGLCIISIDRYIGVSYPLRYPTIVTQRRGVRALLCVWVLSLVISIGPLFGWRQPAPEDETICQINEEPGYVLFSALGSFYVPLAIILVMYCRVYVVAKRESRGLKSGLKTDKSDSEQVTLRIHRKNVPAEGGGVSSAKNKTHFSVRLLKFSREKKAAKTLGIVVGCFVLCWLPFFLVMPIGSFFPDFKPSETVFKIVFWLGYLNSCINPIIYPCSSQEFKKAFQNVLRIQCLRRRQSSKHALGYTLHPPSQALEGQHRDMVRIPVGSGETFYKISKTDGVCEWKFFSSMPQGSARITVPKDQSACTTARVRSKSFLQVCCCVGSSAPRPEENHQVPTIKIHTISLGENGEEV
In words: Antagonist activity at rat alpha1A adrenoceptor assessed as inhibition if norepinephrine-induced contraction of vas deference. The note with it: read-out: pA2 (converted). Format: functional. The essentials: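 Isolated rat tissue contraction assay. The α1A response used vas deferens with (-)-noradrenaline as agonist, α1D used thoracic aorta with (-)-noradrenaline, and α1B used spleen with (-)-phenylephrine. pA2 values are means ± SEM over three antagonist concentrations, each tested at least four times. Where the Schild slope differed from unity, pKB was calculated by van Rossum at the lowest antagonist concentration giving log(CR−1) ≥0.5.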

Assay [6] has as its system LNCaP. Put plainly: Induction of apoptosis in human LNCAP cells assessed as caspase 3/7 activation after 24 hrs Caspase-Glo 3/7 assay. The assay is classed as functional, cell-based. As to conditions: Homo sapiens, LNCaP, 24 h; read-out: EC50.
Assay [7] relates to PC-3. Put plainly: Induction of apoptosis in human PC3 cells assessed as caspase 3/7 activation after 24 hrs by Caspase-Glo 3/7 assay. Format: functional, cell-based. As to conditions: PC-3, 24 h.
Assay [8] concerns LNCaP. Put plainly: Cytotoxicity against human LNCAP cells after 72 hrs by CellTitter-Glo luminescent cell viability assay. The assay is classed as functional, cell-based.
The subject of assay [9] is NHDF. Put plainly: Cytotoxicity against human NHDF cells after 72 hrs by CellTitter-Glo luminescent cell viability assay. The assay is classed as functional, cell-based.
Assay [10] concerns NHDF. In words: Induction of apoptosis in human NHDF cells assessed as caspase 3/7 activation after 24 hrs Caspase-Glo 3/7 assay. Format: functional, cell-based.
Assay [11] relates to PC-3. Put plainly: Antiangiogenic activity in human PC3 cells xenografted in NU/NU mouse assessed as reduction vascularization at 3 mg/kg by immunohistochemistry. Format: functional, organism-based. Details: dose 3 mg/kg. The essentials: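 Vascularization of PC-3 flank tumors from nude mice dosed orally was assessed by immunohistochemistry with rat anti-mouse CD31 monoclonal antibody as endothelial marker. Doses were 0.3, 1 and 3 mg/kg.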

In assay [12] the test system is DU-145. Put plainly: Cytotoxicity against human DU145 cells after 72 hrs by CellTitter-Glo luminescent cell viability assay. Format: functional, cell-based. The note with it: DU-145, 72 h.
Assay [13] has as its system DU-145. In words: Induction of apoptosis in human DU145 cells assessed as caspase 3/7 activation after 24 hrs Caspase-Glo 3/7 assay. Format: functional, cell-based. The note with it: Homo sapiens, DU-145, 24 h.
In assay [14] the test system is PC-3. Put plainly: Induction of apoptosis in human PC3 cells xenografted in NU/NU mouse assessed as DNA fragmentation at 0.3 to 3 mg/kg by agarose gel electrophoresis. The assay is classed as functional, organism-based. The gist of the method:
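DNA from PC-3 subcutaneous tumors of orally treated nude mice was run on an electrophoretic gel. Apoptosis was scored as a DNA ladder pattern.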
Background: Xenograft models place foreign cells or tissue in a host animal.

`COc1cc2nc(N3CCN(C(=O)C4COc5ccccc5O4)[C@@H]4CCCC[C@@H]43)nc(N)c2cc1OC` (single isomer, unassigned): the Ki was 0.00141 µM in assay [1], 0.00049 µM in [2] and 0.00339 µM in assay [4]. For the same compound, the IC50 in the assay on PC-3 [3] came to 1.02 µM.

For the compound `COc1cc2nc(N3CCN(C(=O)c4ccco4)[C@H]4CCCC[C@H]43)nc(N)c2cc1OC` [CYCLAZOSIN], the Ki in [1] was 0.000324 µM; in [2], 0.00017 µM; in assay [4] it was 0.0055 µM. In addition, the Kb in assay [5] is 0.00123 µM.

For the compound `COc1cc2nc(N3CCN(C(=O)C4COc5ccccc5O4)CC3)nc(N)c2cc1OC` (stereo unspecified) [DOXAZOSIN], the EC50 with LNCaP [6] is 100 µM; in the assay with PC-3 [3] it was > 100 µM; in the assay with PC-3 [7], > 100 µM; in the assay on NHDF [9], 40.4 µM; in the assay with NHDF [10], 40.4 µM; in the assay on DU-145 [12], > 100 µM. Further, in the assay with DU-145 [13], the EC50 was > 100 µM. Further, the IC50 in the assay on PC-3 [3] stood at 38.6 µM; in the assay with LNCaP [8], 28.1 µM; in the assay with NHDF [9], 43 µM; with DU-145 [12], 37.4 µM. The result with PC-3 [11] and with PC-3 [14] was Active.
